Test results from publication PMC7437931 (Journal of medicinal chemistry, 2020).
*1 amine or outer side, *2 acyl side, *3 side chain or, on linkers, in order; H or OH if unused. Where a SMILES comes first, the peptide text is derived from it. Bridges are numbered along the chain shown (N, C = ends). Triazole bridges read from a SMILES are 1,4-linked. [ ]: non-standard residue; d: D form. The star is where a group is joined. RhodamineB = CCN(CC)c1ccc2c(-c3ccccc3C(=O)*)c3ccc(=[N+](CC)CC)cc-3oc2c1; Lys(N3) = [N-]=[N+]=NCCCC[C@H](N)C(=O)O; NMeGABA = CN(CCCC(=O)[*:2])[*:1]; Pra = C#CC[C@H](N)C(=O)O

Experiments:
[1] = biological target: D570-A583 epitope of proMMP2 (Fluo-epitope) (Homo sapiens, UniProt P08253); test: FRET binding assay; details: 100 nM Fluo-epitope, varying Rhod-peptide
In short: (§1)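 Fluorescein-labelled epitope held at 100 nM final and mixed with a concentration series of rhodamine-tagged cyclic peptide. Mixtures were incubated 30 min, then FRET intensity was read on a microplate reader. Each point used individually prepared triplicate samples.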

[2] = system: Fluo-C5 (C-terminal scrambled epitope); test: FRET binding assay with partially scrambled epitope C5; details: 100 nM Fluo-epitope variation
In short: as §1

[3] = system: Fluo-M5 (middle segment scrambled epitope); test: FRET binding assay with partially scrambled epitope M5; details: 100 nM Fluo-epitope variation
In short: as §1

[4] = system: Fluo-N5 (N-terminal scrambled epitope); test: FRET binding assay with partially scrambled epitope N5; details: 100 nM Fluo-epitope variation
In short: as §1

[5] = biological target: Fluo-epitope (fluorescein-labeled D570-A583 epitope of proMMP2) (human); test: FRET or BRET

Row | Molecule | binding affinity to the epitope (FRET) [1] | binding to scrambled epitope C5 (FRET) [2] | binding to scrambled epitope M5 (FRET) [3] | binding to scrambled epitope N5 (FRET) [4] | Kd [5] [nM]
1 | CCN(CC)c1ccc2c(-c3ccccc3C(=O)N(C)CCCC(=O)N[C@H]3Cc4cn(nn4)CCCC[C@@H](C(N)=O)NC(=O)[C@H](Cc4ccc(O)cc4)NC(=O)[C@@H]4CCCN4C(=O)[C@H](Cc4c[nH]cn4)NC(=O)[C@@H]4CCCN4C(=O)[C@H](Cc4c[nH]c5ccccc45)NC3=O)c3ccc(=[N+](CC)CC)cc-3oc2c1 [Rhod-cy(WPHPY)] (RhodamineB-[NMeGABA][Pra]WPHPY[Lys(N3)]-NH2; triazole 2-8; N-terminus assumed) | highest binding affinity | not able to bind | retained the binding affinity | retained the binding affinity | –
2 | cy(WPHPY) (peptide) | – | – | – | – | 1
